Measured values from ChEMBL document CHEMBL4342521 (J Med Chem, 2020).
Activity calls are given as the source filed them. No cut-off for these calls is given here.

Columns and labels:
SF-539 = experiment: Antiproliferative activity against human SF539 cells assessed as reduction in cell viability after 48 hrs by CellTiter-Blue assay; format: functional; settings: SF-539, 48 h, read-out: LC50 (the source's name)
In short: (§1)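 Cells grown in RPMI1640 with 10% FBS at 37 °C, 5% CO₂. 5,000–10,000 cells/well were pre-incubated overnight, and a time-zero CellTiter-Blue read was taken. Six 10-fold dilutions (top final 10 μM) were applied for 48 h, followed by 0.125 mg/mL CellTiter-Blue for 2–4 h. Resorufin fluorescence was read at ex 560/em 590 nm. […] Triplicates.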

NCI-H322M = experiment: Antiproliferative activity against human NCI-H322M cells assessed as reduction in cell viability after 48 hrs by CellTiter-Blue assay; format: functional; settings: read-out: LC50 (the source's name); in short: as §1
MDA-MB-435 = experiment: Antiproliferative activity against human MDA-MB-435 cells assessed as reduction in cell viability after 48 hrs by CellTiter-Blue assay; format: functional; settings: MDA-MB-435, 48 h, read-out: LC50 (the source's name); in short: as §1
SF-268 = experiment: Antiproliferative activity against human SF268 cells assessed as reduction in cell viability after 48 hrs by CellTiter-Blue assay; format: functional; settings: SF-268, 48 h, read-out: LC50 (the source's name); in short: as §1
K562 = experiment: Antiproliferative activity against human K562 cells assessed as reduction in cell viability after 48 hrs by CellTiter-Blue assay; format: functional; settings: K562, 48 h, read-out: LC50 (the source's name); in short: as §1
HL-60 = experiment: Induction of apoptosis in p53 null human HL60 cells harboring wild type FLT3 assessed as cleavage of pro-caspase 3 at 50 to 200 nM after 24 hrs by Western blot analysis; format: functional, cell-based
In short: (§2)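 Cells (1,500,000 per well) grown 12 h, then drug-treated as specified. Lysed in RIPA buffer, sonicated, centrifuged, protein normalized by BCA. Run on 4–12% Bis-Tris gels in MES, transferred, probed overnight at 4 °C with primary antibodies at 1/1000. Actin served as reference for LC3-II quantitation.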

COLO 205 = experiment: Antiproliferative activity against human COLO205 cells assessed as reduction in cell viability after 48 hrs by CellTiter-Blue assay; format: functional; settings: COLO 205, 48 h, read-out: LC50 (the source's name); in short: as §1
UACC-257 = experiment: Antiproliferative activity against human UACC257 cells assessed as reduction in cell viability after 48 hrs by CellTiter-Blue assay; format: functional; settings: UACC-257, 48 h, read-out: LC50 (the source's name)
In short: (§3)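 NCI-60 panel lines grown in RPMI1640 with 10% FBS at 37 °C, 5% CO₂. Seeded at 5,000–10,000 cells/well and pre-incubated overnight. Exposed for 48 h to six 10-fold dilutions (top final 10 μM), with a time-zero plate read at dosing. CellTiter-Blue (0.125 mg/mL) for 2–4 h, fluorescence 560/590 nm, triplicate curves.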

RS4-11 = experiment: Effect on LC3 degradation in human RS4:11 cells harboring wild type p53/FLT3 at 50 to 200 nM after 24 hrs by Western blot analysis; format: functional, cell-based; in short: as §2
KM12 = experiment: Antiproliferative activity against human KM12 cells assessed as reduction in cell viability after 48 hrs by CellTiter-Blue assay; format: functional; settings: KM12, 48 h, read-out: LC50 (the source's name); in short: as §1
[1] = Oral bioavailability in CD1 mouse at 20 mg/kg dosed via gavage after 24 hrs by LC-MS/MS analysis; format: ADME, organism-based; settings: in vivo
In short: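 Male CD-1 mice (n = 3) were fasted overnight and given compound in PBS with 5% DMSO, 5 mg/kg iv bolus or 20 mg/kg by gavage. Blood was sampled from 5 min to 24 h. Plasma was protein-precipitated with acetonitrile containing internal standard and quantified by LC-MS/MS (MRM). AUC was calculated by the linear trapezoidal method and parameters by non-compartmental analysis.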

BT-549 = experiment: Antiproliferative activity against human BT549 cells assessed as reduction in cell viability after 48 hrs by CellTiter-Blue assay; format: functional; settings: BT-549, 48 h, read-out: LC50 (the source's name); in short: as §1
NCI-H460 = experiment: Antiproliferative activity against human NCI-H460 cells assessed as reduction in cell viability after 48 hrs by CellTiter-Blue assay; format: functional; settings: NCI-H460, 48 h, read-out: LC50 (the source's name); in short: as §1
SNB-75 = experiment: Antiproliferative activity against human SNB75 cells assessed as reduction in cell viability after 48 hrs by CellTiter-Blue assay; format: functional; settings: SNB-75, 48 h, read-out: LC50 (the source's name); in short: as §3
MV4-11 = experiment: Down regulation of STAT5 in human MV4-11 cells harboring wild type p53/FLT3-ITD mutant at 50 to 200 nM after 24 hrs by Western blot analysis; format: functional, cell-based; in short: as §2
HOP-92 = experiment: Antiproliferative activity against human HOP92 cells assessed as reduction in cell viability after 48 hrs by CellTiter-Blue assay; format: functional; settings: HOP-92, 48 h, read-out: LC50 (the source's name); in short: as §1
SNB-19 = experiment: Antiproliferative activity against human SNB19 cells assessed as reduction in cell viability after 48 hrs by CellTiter-Blue assay; format: functional; settings: SNB-19, 48 h, read-out: LC50 (the source's name); in short: as §1
HCT-15 = experiment: Antiproliferative activity against human HCT15 cells assessed as reduction in cell viability after 48 hrs by CellTiter-Blue assay; format: functional; settings: HCT-15, 48 h, read-out: LC50 (the source's name); in short: as §1
Hs-578T = experiment: Antiproliferative activity against human Hs 578T cells assessed as reduction in cell viability after 48 hrs by CellTiter-Blue assay; format: functional; settings: read-out: LC50 (the source's name); in short: as §1
SR = experiment: Antiproliferative activity against human SR cells assessed as reduction in cell viability after 48 hrs by CellTiter-Blue assay; format: functional; settings: read-out: LC50 (the source's name); in short: as §3

CCCNNC(=O)/C=C/c1ccc(CNCCc2c(C)[nH]c3ccccc23)cc1.O=C(O)C(F)(F)F
CC50 (SF-539): > 10 µM
CC50 (NCI-H322M): > 10 µM
CC50 (MDA-MB-435): > 10 µM
CC50 (SF-268): > 10 µM
CC50 (K562): > 10 µM
Activity (HL-60): inactive
CC50 (COLO 205): 0.66 µM
CC50 (UACC-257): > 10 µM
Activity (RS4-11): inactive
CC50 (KM12): > 10 µM
F [1]: 19.8%
CC50 (BT-549): > 10 µM
CC50 (NCI-H460): > 10 µM
CC50 (SNB-75): > 10 µM
Activity (MV4-11): Active
CC50 (HOP-92): > 10 µM
CC50 (SNB-19): > 10 µM
CC50 (HCT-15): > 10 µM
CC50 (Hs-578T): > 10 µM
CC50 (SR): > 10 µM
